Series [1] relates to Saccharomyces cerevisiae. Nature of the series: Antifungal activity against Saccharomyces cerevisiae ATCC 7754 after 48 hr by broth macrodilution method. As to conditions: ATCC 7754, 48 h.
Series [2] concerns Saccharomyces cerevisiae. Nature of the series: microbe, parasite or virus in culture. Format: functional. As to conditions: ATCC 7754, 48 h.
Series [3] concerns Saccharomyces cerevisiae. Nature of the series: microbe, parasite or virus in culture. Format: functional. As to conditions: ATCC 7754, 48 h. This is another data set of the same source.
The subject of series [4] is Saccharomyces cerevisiae. Nature of the series: Antifungal activity against Saccharomyces cerevisiae ATCC 7754 at MFC after 2 hr. The series is classed as functional, organism-based. The method, boiled down: (§1)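 Time-kill assay. A 5-h, 30 °C preculture was inoculated into ME broth containing compound, initial 5.8 × 10^5 CFU/mL, then grown at 30 °C without shaking. Samples were taken at selected times over 48 h, serially diluted in sterile saline and plated on YPD agar. Plates were incubated 24 h at 30 °C before counting viable CFU.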

Series [5] has as its system Saccharomyces cerevisiae. Nature of the series: Antifungal activity against Saccharomyces cerevisiae ATCC 7754 at 3.13 to 12.5 ug/ml after 1 hr by time kill analysis. The series is classed as functional, organism-based. The method, boiled down:
as §1

The test system of series [6] is Saccharomyces cerevisiae. Kind of series: Antifungal activity against Saccharomyces cerevisiae ATCC 7754 at MFC to 4 times MFC treated 24 hr after incubation measured up to 30 hr. The series is classed as functional, organism-based. In a few lines: (§2)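 Growth-stage kill test. Yeast at 10^5 cells/mL was inoculated into ME broth. Compound at MFC, 2× MFC or 4× MFC was added after 0, 4 or 24 h of incubation, and viable cells were then followed over time.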

Series [7] concerns Saccharomyces cerevisiae. Nature of the series: Antifungal activity against Saccharomyces cerevisiae ATCC 7754 at MFC to 4 times MFC treated 4 hr after incubation measured up to 30 hr. The series is classed as functional, organism-based. In a few lines:
as §2

For series [8], the system named is Saccharomyces cerevisiae. Kind of series: microbe, parasite or virus in culture. To be noted: ATCC 7754, 48 h. The series is classed as functional. The source holds these as a separate data set.
Series [9] deals with Saccharomyces cerevisiae. Kind of series: Drug uptake in Saccharomyces cerevisiae ATCC 7754 at 50 to 100 ug/ml after 5 seconds. The series is classed as ADME, organism-based. As to conditions: in vivo, 5 s. The method, boiled down:
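Adsorption to cells. Yeast grown overnight with shaking in YPD at 30 °C was washed twice in 50 mM MOPS pH 6.0. Compound was mixed with or without cells (10^8 cells/mL) in this buffer at 30 °C and vortexed 5 s. After 2 min centrifugation, supernatant absorbance was read at 272 nm.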

For series [10], the system named is Radical scavenging activity. Kind of series: Antioxidant activity assessed as DPPH free radical scavenging activity after 20 min. The series is classed as functional. The method, boiled down: (§3)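 DPPH scavenging. The mix held 100 mM acetate buffer pH 5.5, ethanol, ethanolic DPPH and sample. It stood 20 min at room temperature, then absorbance was read at 517 nm. Results are % decrease versus a DPPH control. IC50 was interpolated from concentration-inhibition curves, as the mean of triplicates.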

Series [11] deals with Saccharomyces cerevisiae. Kind of series: microbe, parasite or virus in culture. Format: functional. To be noted: ATCC 7754, 48 h. This is another data set of the same source.
The test system of series [12] is Saccharomyces cerevisiae. Kind of series: Antifungal activity against Saccharomyces cerevisiae ATCC 7754 at 12.5 to 50 ug/ml after 1 hr by time kill analysis. Format: functional, organism-based. The method, boiled down:
as §1

For series [13], the system named is Radical scavenging activity. Kind of series: Antioxidant activity assessed as DPPH free radical scavenging activity up to 800 ug/ml after 20 min. The series is classed as functional. The method, boiled down:
as §3
Background: The DPPH test is a chemical assay of radical scavenging.

Values after ≈ are worked out from the molar mass of the structure shown. Active and inactive are the calls of the source. No cut-off for these calls is given here. A value given as a limit tells only on which side of the number the result lay.

In the series on Saccharomyces cerevisiae [1], `O=C(O)c1cccc(O)c1` [3-HYDROXYBENZOIC ACID] registered an MFC above 3200 µg/mL and an MIC of 3200 µg/mL (≈ 23200 µM).

In the series on Saccharomyces cerevisiae [1], `CCCCCCCOC(=O)c1cc(O)c(O)c(O)c1` [HEPTYL GALLATE] displayed an MFC of 100 µg/mL (≈ 373 µM) and an MIC of 100 µg/mL (≈ 373 µM).

In the series on Saccharomyces cerevisiae [1], `O=C(O)c1ccc(O)c(O)c1` [PROTOCATECHUIC ACID] came in with an MFC above 3200 µg/mL and an MIC of 3200 µg/mL (≈ 20800 µM).

Turning to `CCCCCCCCCCO` [DECANOL], in the series on Saccharomyces cerevisiae [1], the MFC stood at 50 µg/mL (≈ 316 µM) and the MIC came to 50 µg/mL (≈ 316 µM).

Molecule `CCCCCCCCCCCCO` [DODECANOL] displayed an MFC against Saccharomyces cerevisiae [1] above 1600 µg/mL.

Regarding `CCCCCCCCCOC(=O)c1cc(O)c(O)c(O)c1` [NONYL GALLATE], the MFC with Saccharomyces cerevisiae [2] was 12.5 µg/mL (≈ 42.2 µM); in the series with Saccharomyces cerevisiae [1] it was 12.5 µg/mL (≈ 42.2 µM); with Saccharomyces cerevisiae [3], 12.5 µg/mL (≈ 42.2 µM); in the series on Saccharomyces cerevisiae [8] it was 25 µg/mL (≈ 84.4 µM); against Saccharomyces cerevisiae [11], 50 µg/mL (≈ 169 µM). The MIC was 6.25 µg/mL (≈ 21.1 µM) in the series on Saccharomyces cerevisiae [2]; 6.25 µg/mL (≈ 21.1 µM) in the series with Saccharomyces cerevisiae [1]; 6.25 µg/mL (≈ 21.1 µM) against Saccharomyces cerevisiae [3]; 12.5 µg/mL (≈ 42.2 µM) in the series on Saccharomyces cerevisiae [8]; 25 µg/mL (≈ 84.4 µM) with Saccharomyces cerevisiae [11]. The outcome (in the series with Saccharomyces cerevisiae [4]; in the series on Saccharomyces cerevisiae [5]; in the series on Saccharomyces cerevisiae [6]; in the series with Saccharomyces cerevisiae [7]; in series [10]) was Active. Moreover, the Drug uptake result in the series with Saccharomyces cerevisiae [9] was “Active”.

In the case of `CCCCCCCCCCCCOC(=O)c1cc(O)c(O)c(O)c1` [DODECYL GALLATE], in the series with Saccharomyces cerevisiae [1], the MFC is above 1600 µg/mL and the MIC was above 1600 µg/mL. In addition, in the series with Saccharomyces cerevisiae [9], the Drug uptake entry is “Active”.

In the series on Saccharomyces cerevisiae [1], `O=C(OC1CCC2CCCCC2C1)c1cc(O)c(O)c(O)c1` (configuration not stated) [DECAHYDRO-2-NAPHTHYL GALLATE] returned an MFC of 50 µg/mL (≈ 163 µM) and an MIC of 50 µg/mL (≈ 163 µM).

In the series with Saccharomyces cerevisiae [1], `CCCCCCOC(=O)c1cc(O)c(O)c(O)c1` [HEXYL GALLATE] gave an MFC of 400 µg/mL (≈ 1570 µM) and an MIC of 400 µg/mL (≈ 1570 µM).

For `CC(C)=CCC/C(C)=C/COC(=O)c1cc(O)c(O)c(O)c1` [Geranyl gallate], in the series on Saccharomyces cerevisiae [12], the result was Active. In addition, in the series on Saccharomyces cerevisiae [1], the MFC worked out at 50 µg/mL (≈ 163 µM) and the MIC is 50 µg/mL (≈ 163 µM).

As to `CCCCCCOC(=O)c1cc(O)cc(O)c1` [HEXYL 3,5-DIHYDROXYBENZOATE], the result in series [13] was inactive. The MIC in the series with Saccharomyces cerevisiae [1] is above 800 µg/mL.

In the series with Saccharomyces cerevisiae [1], `CCCCCCCCCOC(=O)c1ccc(OC)c(O)c1` yielded an MFC above 400 µg/mL and an MIC above 400 µg/mL. The outcome in series [10] was Active.

In the case of `CCCCCCCCCOC(=O)c1ccc(O)c(OC)c1`, in the series with Saccharomyces cerevisiae [1], the MFC is above 400 µg/mL and the MIC was above 400 µg/mL. Besides, the outcome in series [10] was Active.

For `CCCCCCCCCCCOC(=O)c1cc(O)c(O)c(O)c1` [UNDECYL GALLATE], in the series on Saccharomyces cerevisiae [1], the MFC is above 1600 µg/mL and the MIC is above 1600 µg/mL.

In the series with Saccharomyces cerevisiae [1], `CCCCCCOC(=O)c1ccc(O)c(O)c1` [HEXYL 3,4-DIHYDROXYBENZOATE] had an MFC of 400 µg/mL (≈ 1680 µM) and an MIC of 400 µg/mL (≈ 1680 µM).

With `CCCCCCCCCO` [NONANOL], in the series on Saccharomyces cerevisiae [1], the MFC was determined as 200 µg/mL (≈ 1390 µM) and the MIC amounted to 100 µg/mL (≈ 693 µM).

In the series with Saccharomyces cerevisiae [1], `CCCCCCCCCCCO` [UNDECANOL] came in with an MFC of 25 µg/mL (≈ 145 µM) and an MIC of 25 µg/mL (≈ 145 µM).

As for `CCCCCCCCCCOC(=O)c1cc(O)c(O)c(O)c1` [DECYL GALLATE], in the series on Saccharomyces cerevisiae [1], the MFC is 25 µg/mL (≈ 80.5 µM) and the MIC came out at 12.5 µg/mL (≈ 40.3 µM).

For the molecule `CCCCCCCCCOC(=O)c1cccc(O)c1` [NONYL 3-HYDROXYBENZOATE], in the series with Saccharomyces cerevisiae [1], the MFC is above 400 µg/mL and the MIC is above 400 µg/mL. Moreover, the result in series [10] was inactive.

As to `O=C(O)c1ccccc1` [BENZOIC ACID], the MFC against Saccharomyces cerevisiae [2], in the series with Saccharomyces cerevisiae [1] and in the series with Saccharomyces cerevisiae [3] was 1600 µg/mL (≈ 13100 µM) in each case. Further, the MIC against Saccharomyces cerevisiae [2] is 800 µg/mL (≈ 6550 µM); in the series on Saccharomyces cerevisiae [1], 800 µg/mL (≈ 6550 µM); with Saccharomyces cerevisiae [3], 800 µg/mL (≈ 6550 µM); in the series with Saccharomyces cerevisiae [8], above 1600 µg/mL; against Saccharomyces cerevisiae [11] it was above 1600 µg/mL.

As to `C/C=C/C=C/C(=O)O` [SORBIC ACID], the MFC with Saccharomyces cerevisiae [2] came to 3200 µg/mL (≈ 28500 µM); in the series with Saccharomyces cerevisiae [3], 1600 µg/mL (≈ 14300 µM). For the same molecule, the MIC was 800 µg/mL (≈ 7130 µM) against Saccharomyces cerevisiae [2], 400 µg/mL (≈ 3570 µM) against Saccharomyces cerevisiae [3], above 1600 µg/mL in the series on Saccharomyces cerevisiae [8] and above 1600 µg/mL against Saccharomyces cerevisiae [11].

Consider `O=C(O)c1ccc(O)cc1` [PARABEN], for which, in the series with Saccharomyces cerevisiae [1], the MFC was above 3200 µg/mL and the MIC turned out to be 1600 µg/mL (≈ 11600 µM).

In the series on Saccharomyces cerevisiae [1], `CCCCCCCCCOC(=O)c1ccc(O)cc1` [NONYL 4-HYDROXYBENZOATE] showed an MIC above 400 µg/mL. The result in series [10] was inactive.

In the series with Saccharomyces cerevisiae [1], `CCCCCCCCCCCCCO` [TRIDECAN-1-OL] returned an MIC above 1600 µg/mL.

In turn, `O=C(O)c1cc(O)c(O)c(O)c1` [GALLIC ACID] registered an MIC in the series with Saccharomyces cerevisiae [1] above 3200 µg/mL.

Molecule `COC(=O)c1cc(O)c(O)c(O)c1` [GALLIC ACID METHYL ESTER] came in with an MIC against Saccharomyces cerevisiae [1] above 3200 µg/mL.

Consider `CCCCCCCO` [1-HEPTANOL], for which, in the series with Saccharomyces cerevisiae [1], the MFC is above 1600 µg/mL and the MIC is 800 µg/mL (≈ 6880 µM).

Turning to `CCCOC(=O)c1cc(O)c(O)c(O)c1` [PROPYL GALLATE], in the series on Saccharomyces cerevisiae [1], the MFC was above 3200 µg/mL and the MIC was 3200 µg/mL (≈ 15100 µM).

As for `CCCCCCCCCOC(=O)c1ccc(O)c(O)c1` [NONYL 3,4-DIHYDROXYBENZOATE], in the series with Saccharomyces cerevisiae [1], the MFC turned out to be 12.5 µg/mL (≈ 44.6 µM) and the MIC was determined as 6.25 µg/mL (≈ 22.3 µM). In addition, the result in [10] was Active.

In the series on Saccharomyces cerevisiae [1], `CCCCCCCCCOC(=O)c1cc(O)cc(O)c1` [NONYL 3,5-DIHYDROXYBENZOATE] gave an MFC above 400 µg/mL and an MIC above 400 µg/mL. The result in [10] was inactive.

On to `CCCCCCO` [1-HEXANOL], for which, in the series on Saccharomyces cerevisiae [1], the MFC is above 1600 µg/mL and the MIC was above 1600 µg/mL.

In the series on Saccharomyces cerevisiae [1], `CCCCCCCCCOC(=O)c1ccccc1` [NONYL BENZOATE] had an MIC above 400 µg/mL. In [10], the outcome was inactive.

Take `CCCCCCOC(=O)c1ccc(O)cc1` [HEXYL 4-HYDROXYBENZOATE]: the result in series [13] was inactive. This molecule also came in with an MIC against Saccharomyces cerevisiae [1] above 800 µg/mL.

In the series on Saccharomyces cerevisiae [1], `CCCCCCCCO` [OCTANOL] displayed an MFC of 800 µg/mL (≈ 6140 µM) and an MIC of 200 µg/mL (≈ 1540 µM).

As to `O=C(O)c1cc(O)cc(O)c1` [3,5-DIHYDROXYBENZOIC ACID], in the series with Saccharomyces cerevisiae [1], the MFC was above 3200 µg/mL and the MIC came out at 3200 µg/mL (≈ 20800 µM).

For the origin of these results see ChEMBL document CHEMBL3046297, “Molecular design of antifungal agents” (J Agric Food Chem, 2002).
